From ChEMBL document CHEMBL1125286, “Zatosetron, a potent, selective, and long-acting 5HT3 receptor antagonist: synthesis and structure-activity relationships” (J Med Chem, 1992) come the findings set out here.

Assay [1] has as its target T1, Serotonin 3 (5-HT3) receptor (Rattus norvegicus) (UniProt P35563+Q9JJ16). Kind of assay: Compound was tested for the inhibition of 5-HT-induced bradycardia after peroral administration of 1 mg/kg at 3 hours in urethane-anesthetized rats. The class given is functional, organism-based. Further details: dose 1 mg/kg. Conditions: at 1 mg/kg. The method in brief:
(§1)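 Duration study: antagonist or vehicle gavaged to conscious fasted rats (5 mL/kg). Rats were urethane-anesthetized and surgically prepared, then challenged with 5HT 0.03 mg/kg iv at the stated time after dosing. Vehicle-treated rats served as controls. Peak inhibition of bradycardia recorded in groups of 3–11, means ± SEM.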

The target of assay [2] is T1, Serotonin 3 (5-HT3) receptor (Rattus norvegicus). Kind of assay: 5-hydroxytryptamine 3 receptor antagonistic activity was measured by the inhibition of 5H+ T-induced bradycardia after po administration of 30 ug/kg dose in urethane-anesthetized rats. The class given is functional, organism-based. Summed up: (§2)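 Fasted rats dosed by gavage (5 mL/kg) with compound or distilled-water vehicle. Urethane anesthesia and surgical preparation 15–20 min before challenge. 5HT 0.03 mg/kg iv given 1 h after dosing. Peak bradycardia is compared with vehicle-treated controls. Means ± SEM, groups of 3–11 rats.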

Assay [3] has the same target. The experiment in a line: Compound was tested for the inhibition of 5-HT-induced bradycardia after peroral administration in urethane-anesthetized rats.
Assay [4] has the same target. The experiment in a line: 5-hydroxytryptamine 3 receptor antagonistic activity was measured by the inhibition of 5H+ T-induced bradycardia after po administration of 100 ug/kg dose in urethane-anesthetized rats. The class given is functional, organism-based. The method in brief: as §2
For assay [5] the target is unchanged. The experiment in a line: 5-hydroxytryptamine 3 receptor antagonistic activity was measured by the inhibition of 5H+ T-induced bradycardia after po administration of 300 ug/kg dose in urethane-anesthetized rats. The class given is functional, organism-based. Summed up:
as §2

Assay [6] has the same target. The experiment in a line: Compound was tested for the inhibition of 5-HT-induced bradycardia after peroral administration of 1 mg/kg at 1 hour in urethane-anesthetized rats. On the set-up: dose 1 mg/kg. Conditions: at 1 mg/kg. Type of assay: functional, organism-based. The method in brief: as §1
Assay [7] has the same target. Kind of assay: Compound was tested for the inhibition of 5-HT-induced bradycardia after peroral administration of 1 mg/kg at 0.5 hours in urethane-anesthetized rats. Type of assay: functional, organism-based. On the set-up: dose 1 mg/kg. Conditions: at 1 mg/kg. The method in brief: as §1
Assay [8] has the same target. The experiment in a line: Inhibition of 5-HT-induced bradycardia by 5-hydroxytryptamine 3+. The class given is functional.
Assay [9] shares this target. Kind of assay: 5-hydroxytryptamine 3 receptor antagonistic activity was measured by the inhibition of 5H+ T-induced bradycardia after po administration of 1000 ug/kg dose in urethane-anesthetized rats. Type of assay: functional, organism-based. The method in brief: as §2
Assay [10] has as its system Serotonin 3 receptor (Cavia porcellus). Kind of assay: In vitro binding affinity was measured for 5-hydroxytryptamine 3 receptor in the guinea pig ileum.
Assay [11] deals with T1, Serotonin 3 (5-HT3) receptor (Rattus norvegicus). The experiment in a line: Compound was tested for the inhibition of 5-HT-induced bradycardia after intravenous administration of 1 ug/kg dose in urethane-anesthetized rats. The class given is functional, organism-based. The method in brief: (§3)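 Urethane-anesthetized rats; antagonist or saline given iv via femoral vein after heart rate settled (≤5 min) from an initial 5HT challenge (30 µg/kg iv). 5HT was given again 15 min later. Peak bradycardia measured, each rat its own control; % inhibition = difference between first and second responses. Groups of 3–16 rats, means ± SEM.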

For assay [12] the target is unchanged. The experiment in a line: Compound was tested for the inhibition of 5-HT-induced bradycardia after peroral administration of 10 mg/kg at 3 hours in urethane-anesthetized rats. The class given is functional, organism-based. On the set-up: dose 10 mg/kg. To be noted: at 10 mg/kg. The method in brief: (§4)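 Duration study. Antagonist or vehicle is given by oral gavage to conscious rats. Rats are then urethane-anesthetized, surgically prepared and challenged with 5HT 0.03 mg/kg iv at the stated time after dosing. Peak inhibition of bradycardia is measured against vehicle-treated controls. Means ± SEM, groups of 3–11 rats.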

The target is the same in assay [13]. The experiment in a line: Compound was tested for the inhibition of 5-HT-induced bradycardia after peroral administration of 10 mg/kg at 1 hour in urethane-anesthetized rats. Type of assay: functional, organism-based. Conditions: at 10 mg/kg. Further details: dose 10 mg/kg. Summed up: as §4
The target is the same in assay [14]. Kind of assay: 5-hydroxytryptamine 3 receptor antagonistic activity as inhibition of 5-HT-induced bradycardia after iv administration of 100 ug/kg dose in urethane-anesthetized rats. Type of assay: functional, organism-based. Summed up:
(§5)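 Urethane-anesthetized rats. First 5HT challenge 30 μg/kg iv gives a transient bradycardia. Once heart rate is back at steady state (≤5 min), test compound or saline goes in via the femoral vein. 5HT 30 μg/kg iv is repeated 15 min later. % inhibition is the difference between first and second bradycardia at peak, each animal its own control. Means ± SEM, groups of 3–16 rats.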

For assay [15] the target is unchanged. Kind of assay: 5-hydroxytryptamine 3 receptor antagonistic activity was measured by the inhibition of 5H+ T-induced bradycardia after iv administration of 3 ug/kg dose in urethane-anesthetized rats. Type of assay: functional, organism-based. Summed up: as §3
The target is the same in assay [16]. Kind of assay: 5-hydroxytryptamine 3 receptor antagonistic activity measured by inhibition of 5-HT-induced bradycardia (iv administration 10 ug/kg dose in urethane-anesthetized rats). Type of assay: functional, organism-based. The method in brief:
as §5

The target is the same in assay [17]. Kind of assay: Compound was tested for the inhibition of 5-HT-induced bradycardia after peroral administration of 1000 ug/kg dose in urethane-anesthetized rats. The class given is functional, organism-based. Summed up: as §2
For assay [18] the target is unchanged. The experiment in a line: Compound was tested for the inhibition of 5-HT-induced bradycardia after peroral administration of 0.03 mg/kg at 6 hours in urethane-anesthetized rats. To be noted: at 0.03 mg/kg. Further details: dose 0.03 mg/kg. Type of assay: functional, organism-based. The method in brief: as §4
For assay [19] the target is unchanged. Kind of assay: Compound was tested for the inhibition of 5-HT-induced bradycardia after peroral administration of 0.03 mg/kg at 3 hours in urethane-anesthetized rats. Type of assay: functional, organism-based. Further details: dose 0.03 mg/kg. To be noted: at 0.03 mg/kg. The method in brief: as §4
For assay [20] the target is unchanged. The experiment in a line: Compound was tested for the inhibition of 5-HT-induced bradycardia after peroral administration of 0.03 mg/kg at 1 hour in urethane-anesthetized rats. The class given is functional, organism-based. Further details: dose 0.03 mg/kg. Conditions: at 0.03 mg/kg. Summed up: as §4
For assay [21] the target is unchanged. Kind of assay: 5-hydroxytryptamine 3 receptor antagonistic activity was measured by the inhibition of 5H+ T-induced bradycardia after iv administration of 1000 ug/kgetized rats. Type of assay: functional, organism-based. The method in brief:
as §5

The target is the same in assay [22]. The experiment in a line: 5-hydroxytryptamine 3 receptor antagonistic activity was measured by the inhibition of 5H+ T-induced bradycardia after iv administration of 1 ug/kg dose in urethane-anesthetized rats. The class given is functional, organism-based. The method in brief:
as §5

The target is the same in assay [23]. The experiment in a line: Compound was tested for the inhibition of 5-HT-induced bradycardia after peroral administration of 0.3 mg/kg at 1 hour in urethane-anesthetized rats. Conditions: at 0.3 mg/kg. The class given is functional, organism-based. Further details: dose 0.3 mg/kg. Summed up:
as §4

For assay [24] the target is unchanged. The experiment in a line: Compound was tested for the inhibition of 5-HT-induced bradycardia after peroral administration of 0.3 mg/kg at 6 hours in urethane-anesthetized rats. The class given is functional, organism-based. On the set-up: dose 0.3 mg/kg. To be noted: at 0.3 mg/kg. The method in brief:
as §4

For assay [25] the target is unchanged. The experiment in a line: Compound was tested for the inhibition of 5-HT-induced bradycardia after peroral administration of 0.3 mg/kg at 0.5 hours in urethane-anesthetized rats. Conditions: at 0.3 mg/kg. Further details: dose 0.3 mg/kg. The class given is functional, organism-based. Summed up: as §4
For assay [26] the target is unchanged. The experiment in a line: Compound was tested for the inhibition of 5-HT-induced bradycardia after peroral administration of 0.3 mg/kg at 3 hours in urethane-anesthetized rats. The class given is functional, organism-based. On the set-up: dose 0.3 mg/kg. To be noted: at 0.3 mg/kg. Summed up:
as §4

SMILES strings stand for the structures.

Consider `Cc1nccn1CC1CCc2c(c3ccccc3n2C)C1=O` (configuration not stated), for which the inhibition (commonly the change of the read-out against control, counted positive when it falls) in assay [1] was 6.5%; in assay [2] it was 0.3%; in [4], 18.2%; in assay [5], 55.1%; in [6] it was 73.4%; in assay [7], 74.3%. Also, the inhibition in assay [9] was 73.4%. Also, the ED50 (commonly the dose at which the effect has come halfway, by size or by number of responders) in assay [3] is 0.316 mg/kg; in [8] it was 3.3 µg/kg.

In assay [10], `Cc1cc2c(c(C(=O)OC3CC4CCC(C3)N4C)c1)OC(C)C2` (configuration not stated) had a -Log KB of 7.32. The inhibition in assay [11] was 3.3%; in assay [12], 0%; in assay [13], 74.8%; in assay [14], 78.2%; in assay [15], 14.4%; in assay [16], 66.7%. This molecule also had an inhibition in [17] of 11.6%. Further, the ED50 came out at 5.17 mg/kg in assay [3] and 12.6 µg/kg in [8].

Consider `CN1[C@@H]2CC[C@H]1C[C@@H](OC(=O)c1cc(Cl)cc3c1OC(C)(C)C3)C2`, for which the inhibition was determined as 20.6% in assay [18]; 58% in assay [19]; 19.3% in assay [15]; 82.7% in [16]; 86.2% in assay [20]. This molecule displayed a -Log KB in [10] of 7.92. For the same molecule, the ED50 was determined as 0.0088 mg/kg in assay [3] and 4.6 µg/kg in assay [8].

As for `CN1C2CCC1CC(OC(=O)c1cccc3oc4ccccc4c13)C2` (configuration not stated), the inhibition in [14] is 12.4%; in [21], 66.3%; in assay [16], 0%.

Regarding `CC1Cc2cc(Cl)cc(C(=O)OC3CC4CCC(C3)N4C)c2O1` (configuration not stated), the inhibition in [22] was found to be 5.6%; in assay [4], 33.1%; in assay [23], 66.2%; in assay [24], 0%; in assay [25] it was 92.6%; in assay [26] it was 60.5%. The figures for the inhibition in assay [15], in [16] and in assay [9] were 50.8%, 69% and 94.7%, respectively. For the same molecule, the -Log KB in [10] came out at 7.88. Moreover, the figures for the ED50 in assay [3] and in [8] were 0.179 mg/kg and 4.2 µg/kg, respectively.
